From ChEMBL document CHEMBL1156768, “The structure-activity relationship of the antimalarial ozonide arterolane (OZ277)” (J Med Chem, 2010)
Values after ≈ are worked out from the molar mass of the structure shown.

What was measured:
Plasmodium falciparum [1] = experiment: Antimalarial activity against chloroquine-sensitive Plasmodium falciparum NF54 infected in human A+ erythrocytes assessed as [3H]hypoxanthine incorporation by semi-automated micro dilution assay; format: functional, organism-based
Plasmodium berghei [2] = experiment: Antiplasmodial activity against Plasmodium berghei infected in NMRI mice (Mus musculus) assessed as reduction of parasitaemia level at 10 mg/kg, perorally administered 1 day after post-infection measured after 3 days post-infection; format: functional; design: scale not given: the % may be the effect or the level left; settings: route oral
Method in brief: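 Groups of five NMRI mice infected with P. berghei received a single oral dose on day 1 postinfection. Read-out was percent reduction in parasitemia on day 3 postinfection. Individual measurements differed by less than 10%.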

Plasmodium falciparum [3] = experiment: Antimalarial activity against chloroquine-resistant Plasmodium falciparum K1 infected in human A+ erythrocytes assessed as [3H]hypoxanthine incorporation by semiautomated micro dilution assay; format: functional, organism-based
Plasmodium berghei [4] = experiment: Antiplasmodial activity against Plasmodium berghei infected in NMRI mice (Mus musculus) assessed as curing of parasitaemia at 3 mg/kg, perorally daily once for 3 consecutive days measured after 30 days post-infection; format: functional; settings: route oral
Method in brief: (§1)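 P. berghei-infected NMRI mice, in groups of five, were dosed orally at 3 mg/kg on days +1, +2 and +3 postinfection. Parasitemia reduction, survival time and cure were scored.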

[5] = Oral bioavailability in Sprague-Dawley rat; format: ADME, organism-based; settings: in vivo
Method in brief: (§2)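 Rats received an IV infusion over 5-10 min through a jugular cannula at 2.5-3.5 mg/kg, in DMSO/aqueous buffer or propylene glycol/ethanol/water. Oral gavage used aqueous suspensions in HPMC or CMC with 0.4% Tween 80 and 0.5% benzyl alcohol. Carotid blood was sampled, and plasma was acetonitrile-precipitated and measured by LC/MS against plasma calibration standards. Values are averages of 2-3 determinations.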

Plasmodium berghei [6] = experiment: Antiplasmodial activity against Plasmodium berghei infected in NMRI mice (Mus musculus) assessed as reduction of parasitaemia level at 3 mg/kg, perorally daily once for 3 consecutive days measured after 4 days post-infection; format: functional; design: scale not given: the % may be the effect or the level left; settings: route oral; method in brief: as §1
[7] = Volume of distribution in Sprague-Dawley rat at 2.5 to 3.5 mg/kg, iv; format: ADME, organism-based; design: dose 2.5-3.5 mg/kg, route intravenous; settings: in vivo; method in brief: as §2
[8] = Plasma clearance in Sprague-Dawley rat at 2.5 to 3.5 mg/kg, iv; format: ADME, organism-based; design: dose 2.5-3.5 mg/kg, route intravenous; method in brief: as §2
Plasmodium berghei [9] = experiment: Antiplasmodial activity against Plasmodium berghei infected in NMRI mice (Mus musculus) assessed as mice (Mus musculus) survival days at 3 mg/kg, perorally daily once for 3 consecutive days measured after 4 days post-infection; format: functional; settings: route oral; method in brief: as §1
[10] = Half life in Sprague-Dawley rat at 2.5 to 3.5 mg/kg, iv; format: ADME, organism-based; design: dose 2.5-3.5 mg/kg, route intravenous; settings: in vivo; method in brief: as §2
[11] = Blood clearance in Sprague-Dawley rat at 2.5 to 3.5 mg/kg, iv; format: ADME, organism-based; design: dose 2.5-3.5 mg/kg, route intravenous; settings: whole blood; method in brief: as §2
Rattus norvegicus [12] = experiment: Renal toxicity in Sprague-Dawley rat at 300 mg/kg, po daily once for 5 days; format: organism-based; design: dose 300 mg/kg, route oral; settings: in vivo, 120 h
Method in brief: (§3)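 Preliminary toxicology was run in male rats given daily oral doses for five days.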

Rattus norvegicus [13] = experiment: Lymphatic organ toxicity in Sprague-Dawley rat at 300 mg/kg, po daily once for 5 days; format: organism-based; design: dose 300 mg/kg, route oral; settings: in vivo, 120 h; method in brief: as §3
Rattus norvegicus [14] = experiment: Liver toxicity in Sprague-Dawley rat at 300 mg/kg, po daily once for 5 days; format: organism-based; design: dose 300 mg/kg, route oral; settings: in vivo, 120 h; method in brief: as §3
Rattus norvegicus [15] = experiment: Neurotoxicity in Sprague-Dawley rat at 300 mg/kg, po daily once for 5 days; format: toxicity, organism-based; design: dose 300 mg/kg, route oral; settings: in vivo, 120 h; method in brief: as §3

| Compound | IC50 (Plasmodium falciparum [1]) | Activity (Plasmodium berghei [2]) | IC50 (Plasmodium falciparum [3]) | further results |
| --- | --- | --- | --- | --- |
| O=C(O)C[C@H]1CC[C@]2(CC1)OO[C@]1(O2)C2CC3CC(C2)CC1C3 | 45 ng/mL (≈ 140 nM) | 95% | 34 ng/mL (≈ 105 nM) | – |
| Cc1ccc(S(=O)(=O)O)cc1.NCCNC(=O)C[C@H]1CC[C@]2(CC1)OO[C@]1(O2)C2CC3CC(C2)CC1C3 | – | 99.9% | – | – |
| CC(C)(N)CNC(=O)NC[C@H]1CC[C@]2(CC1)OO[C@]1(O2)C2CC3CC(C2)CC1C3.Cc1ccc(S(=O)(=O)O)cc1 | 3.5 ng/mL | 97% | 3.2 ng/mL | – |
| CC(C)(N)Cn1nnnc1C[C@H]1CC[C@]2(CC1)OO[C@]1(O2)C2CC3CC(C2)CC1C3 | 1.5 ng/mL (≈ 3.59 nM) | 98% | 2.3 ng/mL (≈ 5.51 nM) | – |
| Cc1ccc(S(=O)(=O)O)cc1.NC1(CNC(=O)C[C@H]2CC[C@]3(CC2)OO[C@]2(O3)C3CC4CC(C3)CC2C4)CC1 | 0.52 ng/mL | 99.9% | 0.4 ng/mL | – |
| CC(C)(CN)CNC(=O)C[C@H]1CC[C@]2(CC1)OO[C@]1(O2)C2CC3CC(C2)CC1C3.CS(=O)(=O)O | 0.49 ng/mL | 99.9% | 0.46 ng/mL | – |
| CC(C)(N)CNC(=O)N[C@H]1CC[C@]2(CC1)OO[C@]1(O2)C2CC3CC(C2)CC1C3.Cc1ccc(S(=O)(=O)O)cc1 | 6.2 ng/mL | 63% | 8.4 ng/mL | – |
| O=C(C[C@H]1CC[C@]2(CC1)OO[C@]1(O2)C2CC3CC(C2)CC1C3)N1CCN(CCO)CC1 | 0.9 ng/mL (≈ 2.07 nM) | 96% | 1 ng/mL (≈ 2.3 nM) | – |
| CC(C)(N)CNC(=O)[C@H]1CC[C@@]2(CC1)OO[C@@]1(O2)C2CC3CC(C2)CC1C3.Cc1ccc(S(=O)(=O)O)cc1 | 0.74 ng/mL | 84% | 1.4 ng/mL | – |
| NC(=O)CNC(=O)C[C@H]1CC[C@]2(CC1)OO[C@]1(O2)C2CC3CC(C2)CC1C3 | 3.6 ng/mL (≈ 9.51 nM) | 99.6% | 3.9 ng/mL (≈ 10.3 nM) | – |
| CC(C)(N)CNC(=O)CC[C@H]1CC[C@]2(CC1)OO[C@]1(O2)C2CC3CC(C2)CC1C3.Cc1ccc(S(=O)(=O)O)cc1 | 0.82 ng/mL | >99.9% | 0.55 ng/mL | Activity (Plasmodium berghei [4]): 0%; bioavailability [5]: 32%; Activity (Plasmodium berghei [6]): >99.9%; Vd [7]: 12 L/kg; clearance [8]: 134 mL/min/kg; Survival (Plasmodium berghei [9]): 24.4 days; half-life [10]: 1 h |
| CS(=O)(=O)N1CCN(C(=O)C[C@H]2CC[C@]3(CC2)OO[C@]2(O3)C3CC4CC(C3)CC2C4)CC1 | – | <40% | – | – |
| Cc1ccc(S(=O)(=O)O)cc1.O=C(C[C@H]1CC[C@]2(CC1)OO[C@]1(O2)C2CC3CC(C2)CC1C3)N1CCNCC1 | 0.24 ng/mL | >99.9% | 0.21 ng/mL | Activity (Plasmodium berghei [4]): 0%; bioavailability [5]: 37%; Activity (Plasmodium berghei [6]): >99.9%; Vd [7]: 25 L/kg; clearance [8]: 168 mL/min/kg; half-life [10]: 1.7 h; clearance [11]: 56.3 mL/min/kg |
| NC(=O)C1CCN(C(=O)C[C@H]2CC[C@]3(CC2)OO[C@]2(O3)C3CC4CC(C3)CC2C4)CC1 | 1.7 ng/mL (≈ 3.93 nM) | 86% | – | – |
| CC(C)(N)CNC(=O)OC[C@H]1CC[C@]2(CC1)OO[C@]1(O2)C2CC3CC(C2)CC1C3.Cc1ccc(S(=O)(=O)O)cc1 | 0.36 ng/mL | >99.9% | 0.22 ng/mL | Activity (Plasmodium berghei [4]): 0%; Activity (Plasmodium berghei [6]): >99.9%; Survival (Plasmodium berghei [9]): 9.8 days |
| O=CN1CCN(C(=O)C[C@H]2CC[C@]3(CC2)OO[C@]2(O3)C3CC4CC(C3)CC2C4)CC1 | 0.63 ng/mL (≈ 1.51 nM) | 99.8% | 0.39 ng/mL (≈ 0.932 nM) | – |

| Compound | IC50 (Plasmodium falciparum [1]) | Activity (Plasmodium berghei [2]) | IC50 (Plasmodium falciparum [3]) | further results |
| --- | --- | --- | --- | --- |
| CC(C)(N)CNC(=O)C[C@H]1CC[C@@]2(CC1)OO[C@@]1(O2)C2CC3CC(C2)CC1C3.Cc1ccc(S(=O)(=O)O)cc1 | 1.5 ng/mL | 96% | 1.7 ng/mL | bioavailability [5]: 15%; Vd [7]: 16 L/kg; clearance [8]: 298 mL/min/kg; half-life [10]: 0.617 h |
| Cc1ccc(S(=O)(=O)O)cc1.N[C@H]1CC[C@H](NC(=O)C[C@H]2CC[C@]3(CC2)OO[C@]2(O3)C3CC4CC(C3)CC2C4)CC1 | – | >99.9% | – | Activity (Plasmodium berghei [4]): 0%; Activity (Plasmodium berghei [6]): >99.9%; Survival (Plasmodium berghei [9]): 22 days |
| O=C(O)C1CCN(C(=O)C[C@H]2CC[C@]3(CC2)OO[C@]2(O3)C3CC4CC(C3)CC2C4)CC1 | 27 ng/mL (≈ 62.3 nM) | – | 19 ng/mL (≈ 43.8 nM) | – |
| O=C(C[C@H]1CC[C@]2(CC1)OO[C@]1(O2)C2CC3CC(C2)CC1C3)NO | 2 ng/mL (≈ 5.93 nM) | 97% | 1.4 ng/mL (≈ 4.15 nM) | – |
| O=C1CN(C(=O)C[C@H]2CC[C@]3(CC2)OO[C@]2(O3)C3CC4CC(C3)CC2C4)CCN1 | 0.89 ng/mL (≈ 2.2 nM) | 99.2% | 0.6 ng/mL (≈ 1.48 nM) | – |
| O=C(C[C@H]1CC[C@]2(CC1)OO[C@]1(O2)C2CC3CC(C2)CC1C3)N1CCS(=O)(=O)CC1 | – | <40% | – | – |
| CC(C)(N)CNC(=O)[C@H]1CC[C@]2(CC1)OO[C@]1(O2)C2CC3CC(C2)CC1C3.Cc1ccc(S(=O)(=O)O)cc1 | 0.25 ng/mL | 96% | 0.66 ng/mL | – |
| O=C(C[C@H]1CC[C@]2(CC1)OO[C@]1(O2)C2CC3CC(C2)CC1C3)N1CCCCC1 | 1.6 ng/mL (≈ 4.11 nM) | – | 1.6 ng/mL (≈ 4.11 nM) | – |
| O=C(C[C@H]1CC[C@]2(CC1)OO[C@]1(O2)C2CC3CC(C2)CC1C3)N1CCC(O)CC1 | 0.76 ng/mL (≈ 1.87 nM) | 99.7% | 0.49 ng/mL (≈ 1.21 nM) | bioavailability [5]: 5%; Vd [7]: 36 L/kg; clearance [8]: 37 mL/min/kg; half-life [10]: 11 h |
| O=C(C[C@H]1CC[C@]2(CC1)OO[C@]1(O2)C2CC3CC(C2)CC1C3)N1CCOCC1 | 3 ng/mL (≈ 7.66 nM) | 99.8% | 1.7 ng/mL (≈ 4.34 nM) | – |
| NC(=O)C[C@H]1CC[C@]2(CC1)OO[C@]1(O2)C2CC3CC(C2)CC1C3 | 1.1 ng/mL (≈ 3.42 nM) | 97% | 0.91 ng/mL (≈ 2.83 nM) | – |
| Cc1ccc(S(=O)(=O)O)cc1.NCCCNC(=O)C[C@H]1CC[C@]2(CC1)OO[C@]1(O2)C2CC3CC(C2)CC1C3 | 2.3 ng/mL | 99.9% | 3.5 ng/mL | – |
| C[C@H]1[C@@H](O)O[C@@H]2O[C@@]3(C)CC[C@H]4[C@H](C)CC[C@@H]1[C@@]24OO3 [ARTENIMOL] | – | – | – | Vd [7]: 3 L/kg; clearance [8]: 72 mL/min/kg |
| C[C@H]1[C@H](OC(=O)CCC(=O)O)O[C@@H]2O[C@@]3(C)CC[C@H]4[C@H](C)CC[C@@H]1[C@@]24OO3 [ARTESUNATE] | – | – | – | Activity (Rattus norvegicus [12]): Non-toxic; Activity (Plasmodium berghei [6]): 70%; Activity (Rattus norvegicus [13]): Non-toxic; Activity (Rattus norvegicus [14]): Non-toxic; Survival (Plasmodium berghei [9]): 9.2 days; Activity (Rattus norvegicus [15]): Non-toxic |
| CCN(CC)CCCC(C)Nc1ccnc2cc(Cl)ccc12 (configuration not stated) [CHLOROQUINE] | – | – | – | Survival (Plasmodium berghei [9]): 9.4 days |
| OC(c1cc(C(F)(F)F)nc2c(C(F)(F)F)cccc12)C1CCCCN1 (configuration not stated) [MEFLOQUINE] | – | – | – | Activity (Plasmodium berghei [6]): 99%; Survival (Plasmodium berghei [9]): 15.8 days |
